Rows were chosen to be rich in hits. Some 3.4% of all compounds tested hit in one or more screens of this group.
UCH37 DUB inh: human UCH37 deubiquitinating enzyme inhibition | 330,000 compounds, 0.33% hits | Q9Y5K5 | purified proteasome/UCH37, Ub-AMC cleavage fluorescence | inhibition, % (concentration not given with the values);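 active = mean inhibition over replicate wells above about 20%, limit read from the data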
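Material: human UCH37 enzyme supplied as purified proteasome complex / Amount: 0.15 nM proteasome as dispensed / Buffer or medium: pH 7.4 Tris-HCl (50 mM) with ovalbumin, ATP-MgCl2, DTT / Times: preincubation 30 min, reaction 25 min, room temperature / Technique: AMC fluorescence from Ub-AMC cleavage, excitation 355 nm, emission 460 nm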
PolyA inhibitor: blocks polyadenylation in yeast reporter cells; S. cerevisiae SKY197-pL101 polyadenylation reporter, beta-gal luminescence; efflux-impaired pdr1/pdr3 knockout yeast; score 100 = 6 SD above DMSO; activity score, % at 12 µM; 300,000 compounds, 0.02% hits; AID 1875;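 active = lowest replicate activity score at least 50, where 100 means six control SD above control mean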;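 note: yeast exposed to compound for 9 h at 30 °C; higher score means more reporter readthrough which indicates perturbed polyadenylation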
AHR act: activates the human aryl hydrocarbon receptor. AHR-responsive luciferase reporter cells, luminescence. activation, % at 5 µM. 320,000 compounds, 2.5% hits. AID 2796; in the data active = activation above about 47%
Target sequence (P35869 whole entry, looked up): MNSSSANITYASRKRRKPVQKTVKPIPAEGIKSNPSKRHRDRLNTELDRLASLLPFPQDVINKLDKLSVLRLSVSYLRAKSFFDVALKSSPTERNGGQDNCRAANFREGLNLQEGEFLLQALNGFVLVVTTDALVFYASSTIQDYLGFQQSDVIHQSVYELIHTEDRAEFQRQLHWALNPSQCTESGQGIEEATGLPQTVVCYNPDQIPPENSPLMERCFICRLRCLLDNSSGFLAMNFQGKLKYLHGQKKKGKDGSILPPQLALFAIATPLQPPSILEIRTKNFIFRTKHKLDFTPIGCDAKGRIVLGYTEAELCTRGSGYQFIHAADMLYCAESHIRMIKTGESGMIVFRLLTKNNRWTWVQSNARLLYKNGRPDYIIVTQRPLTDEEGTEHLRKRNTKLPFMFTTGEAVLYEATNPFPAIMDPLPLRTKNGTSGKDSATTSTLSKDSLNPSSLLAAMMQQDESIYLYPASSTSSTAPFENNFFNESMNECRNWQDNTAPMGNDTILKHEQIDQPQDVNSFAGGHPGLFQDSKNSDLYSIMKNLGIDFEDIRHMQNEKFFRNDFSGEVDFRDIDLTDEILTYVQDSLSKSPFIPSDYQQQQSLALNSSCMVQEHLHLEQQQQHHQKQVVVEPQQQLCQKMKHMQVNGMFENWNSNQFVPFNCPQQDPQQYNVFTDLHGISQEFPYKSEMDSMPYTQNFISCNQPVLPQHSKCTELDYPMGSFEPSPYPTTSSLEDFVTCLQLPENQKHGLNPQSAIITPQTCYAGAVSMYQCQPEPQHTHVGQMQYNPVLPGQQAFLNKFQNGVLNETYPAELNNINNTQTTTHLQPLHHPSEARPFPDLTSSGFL
APOBEC3A inh: human APOBEC3A DNA deaminase inhibition; inhibition, % at 20 µM; recombinant A3A, FAM/TAMRA ssDNA deamination fluorescence; 330,000 compounds, 0.41% hits;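 active = at least 40% inhibition at 20 µM here, with at most 30% in a related deaminase screen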
APOBEC3G inh: blocks human APOBEC3G single-stranded DNA deamination; Q9HC16; recombinant A3G, ssDNA deamination FAM/TAMRA fluorescence; inhibition, % at 20 µM; 330,000 compounds, 0.28% hits;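 active = inhibition of at least 40% at 20 µM, with no more than 30% in the related APOBEC3A deaminase screen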
Arrestin-AP2 inh: blocks beta-arrestin peptide binding to AP2 adaptin. FITC-arrestin peptide / GST-AP2 beads, flow cytometry; AP2 beta2 appendage carries R879A mutation. inhibition, % at 10 µM. 340,000 compounds, 0.31% hits. AID 504490;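 active = inhibition above a set limit, near 3 SD of compounds lacking own fluorescence, cut at about 54% in these data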
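System: GST-AP2 R879A bound to glutathione beads, E. coli-expressed. Also added: 50 nM FITC-arrestin peptide. Schedule: compound with beads 12 min RT, then probe 1 h RT. Signal: bead flow cytometry, FITC channel. Read-out basis: percent response.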
UCH37 reconfirm: UCH37 Ub-AMC cleavage inhibition, confirmed; inhibition, % at 20 µM; shares compounds with UCH37 DUB inh; Proteasome-bound UCH37, Ub-AMC cleavage fluorescence; 480 compounds, 27% hits; AID 624100;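 active = average inhibition over replicates above about 50%, so the earlier screening hit is confirmed, limit read from the data; inactive = the rest, counted as false positives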;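 note: based on cleavage rate fitted by regression over a 30 min kinetic read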
Hits are given with their value.

How did CC1CCN(CC(=O)Nc2sc3c(c2C#N)CCC3)CC1 do in these assays?
UCH37 DUB inh: 37; PolyA inhibitor: inactive; AHR act: inactive; APOBEC3A inh: inactive; APOBEC3G inh: inactive; Arrestin-AP2 inh: inactive; UCH37 reconfirm: inactive

How did CCOC(=O)C(CC)C(C)=NNC(=O)c1cccc(C)c1 (stereo unspecified) do in these assays?
UCH37 DUB inh: inactive

What do the screens show for `CCOC(=O)N1CCN(C2=C(NS(=O)(=O)c3ccc(C)cc3)C(=O)c3ccccc3C2=O)CC1`?
UCH37 DUB inh: 42; PolyA inhibitor: inactive; AHR act: inactive; APOBEC3A inh: inactive; APOBEC3G inh: inactive; Arrestin-AP2 inh: inactive; UCH37 reconfirm: 53

What do the screens show for `CCOC(=O)c1c(=O)n(O)c2ccc(C)cc2[n+]1[O-]`?
UCH37 DUB inh: 39; PolyA inhibitor: inactive; AHR act: inactive; APOBEC3A inh: inactive; APOBEC3G inh: inactive; Arrestin-AP2 inh: inactive; UCH37 reconfirm: inactive

What do the screens show for `CN(C)c1ccc(S(=O)(=O)N2CCCCC2)cc1NC(=O)CN1C(=O)NC(C)(c2ccccc2)C1=O` (stereo unspecified)?
UCH37 DUB inh: inactive; PolyA inhibitor: inactive; AHR act: inactive; APOBEC3A inh: inactive; APOBEC3G inh: inactive; Arrestin-AP2 inh: inactive

How did Cc1cc(=O)[nH]c(NN=Cc2ccc(F)cc2)n1 do in these assays?
UCH37 DUB inh: inactive

How did CCN(CC)c1ccc(C(=C2C=CC(=[N+](CC)CC)C=C2)c2ccccc2)cc1 do in these assays?
Arrestin-AP2 inh: inactive

How did Cc1ccc(C)c(-n2nnnc2SCC(=O)NCCC2=CCCCC2)c1 do in these assays?
UCH37 DUB inh: 59; PolyA inhibitor: inactive; AHR act: inactive; APOBEC3A inh: inactive; APOBEC3G inh: inactive; Arrestin-AP2 inh: inactive; UCH37 reconfirm: inactive

Results for O=C(CSc1nccc(=O)[nH]1)c1c[nH]c2ccccc12 ?
UCH37 DUB inh: inactive; PolyA inhibitor: inactive; AHR act: inactive; APOBEC3A inh: inactive; APOBEC3G inh: inactive; Arrestin-AP2 inh: inactive

How did COc1ccc(NC(=O)c2ccco2)cc1NC(=O)c1cccs1 do in these assays?
UCH37 DUB inh: inactive; PolyA inhibitor: inactive; AHR act: inactive; APOBEC3A inh: inactive; APOBEC3G inh: inactive; Arrestin-AP2 inh: inactive

Results for O=C1C2C(C(=O)N1N=Cc1ccc([N+](=O)[O-])o1)C1C=CC2C12CC2 (stereo unspecified) ?
UCH37 DUB inh: inactive

Results for Cc1ccc(N2C(=O)[C@@H]3[C@H](C2=O)C2c4ccccc4C=CN2[C@@H]3C(=O)c2ccco2)c(C)c1 (stereo partly specified) ?
UCH37 DUB inh: 28; PolyA inhibitor: inactive; AHR act: inactive; APOBEC3A inh: inactive; APOBEC3G inh: inactive; Arrestin-AP2 inh: inactive; UCH37 reconfirm: inactive

What do the screens show for `COC(=O)c1cc(C)nc2c1C(=O)C(=O)C=C2N1CCOCC1`?
UCH37 DUB inh: 100; PolyA inhibitor: inactive; AHR act: inactive; APOBEC3A inh: inactive; APOBEC3G inh: inactive; Arrestin-AP2 inh: inactive; UCH37 reconfirm: 100

What do the screens show for `COc1ccc(NC(=O)c2ccc(Br)o2)cc1`?
UCH37 DUB inh: 40; PolyA inhibitor: inactive; AHR act: inactive; APOBEC3A inh: inactive; APOBEC3G inh: inactive; Arrestin-AP2 inh: inactive; UCH37 reconfirm: inactive

What do the screens show for `CCOC(=O)CC1=NN(c2ccccc2)C(=O)/C1=C\c1ccc(OC)cc1OC`?
UCH37 DUB inh: 35; PolyA inhibitor: inactive; AHR act: inactive; APOBEC3A inh: inactive; APOBEC3G inh: inactive; Arrestin-AP2 inh: inactive; UCH37 reconfirm: inactive

How did Cc1[nH]n(-c2ccccc2)c(=O)c1C(C[N+](=O)[O-])c1ccc(Br)cc1 (stereo unspecified) do in these assays?
UCH37 DUB inh: 29; PolyA inhibitor: inactive; AHR act: inactive; APOBEC3A inh: inactive; APOBEC3G inh: inactive; Arrestin-AP2 inh: inactive; UCH37 reconfirm: inactive

Results for Cc1cc(C)c(S(=O)(=O)N=C2C=C(SCC(=O)O)C(=O)c3ccccc32)cc1C ?
UCH37 DUB inh: 49; UCH37 reconfirm: 82

What do the screens show for `O=C(NCc1ccccc1F)c1ccc(S(=O)(=O)NCc2ccco2)cc1`?
UCH37 DUB inh: inactive; APOBEC3A inh: inactive; APOBEC3G inh: inactive; Arrestin-AP2 inh: inactive
